Measurements reported in ChEMBL document CHEMBL4038273, “MAO enzymes inhibitory activity of new benzimidazole derivatives including hydrazone and propargyl side chains” (Eur J Med Chem, 2017).

How the values were obtained:
Salmonella typhimurium [1] = assay: Genotoxicity in Salmonella typhimurium TA100 assessed as increase in number of revertants at 0.625 mg/ml in presence of aroclor-1254-induced Sprague-Dawley rat liver microsomal S9 fraction by Ames-MPF assay relative to baseline; type: toxicity; conditions: salmonella enterica subsp. enterica serovar typhimurium, microsomes
Method in brief: (§1)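 AmesMPF 98/100 fluctuation format with S. typhimurium TA98 (frameshift) and TA100 (base-pair substitution), run with and without S9. Compounds were made up in DMSO at 0.156–5 mg/mL, six levels; solvent control was 4% DMSO. With S9, positive controls were 2-aminoanthracene at 1 µg/mL (TA98) and 2.5 µg/mL (TA100). Wells turned yellow by pH drop were scored positive. Fold over baseline is mean positive wells divided by (zero-dose mean + 1 SD). Student's t-test, p<0.05.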

Salmonella typhimurium [2] = assay: Genotoxicity in Salmonella typhimurium TA100 assessed as increase in number of revertants at 0.3125 mg/ml in absence of aroclor-1254-induced Sprague-Dawley rat liver microsomal S9 fraction by Ames-MPF assay relative to baseline; type: toxicity; conditions: salmonella enterica subsp. enterica serovar typhimurium, microsomes; method in brief: as §1
Salmonella typhimurium [3] = assay: Genotoxicity in Salmonella typhimurium TA98 assessed as increase in number of revertants at 0.156 mg/ml in presence of aroclor-1254-induced Sprague-Dawley rat liver microsomal S9 fraction by Ames-MPF assay relative to baseline; type: toxicity; conditions: salmonella enterica subsp. enterica serovar typhimurium, microsomes; method in brief: as §1
Salmonella typhimurium [4] = assay: Genotoxicity in Salmonella typhimurium TA98 assessed as increase in number of revertants at 0.3125 mg/ml in absence of aroclor-1254-induced Sprague-Dawley rat liver microsomal S9 fraction by Ames-MPF assay relative to baseline; type: toxicity; conditions: salmonella enterica subsp. enterica serovar typhimurium, microsomes; method in brief: as §1
Salmonella typhimurium [5] = assay: Genotoxicity in Salmonella typhimurium TA98 assessed as increase in number of revertants at 0.625 mg/ml in absence of aroclor-1254-induced Sprague-Dawley rat liver microsomal S9 fraction by Ames-MPF assay relative to baseline; type: toxicity; conditions: salmonella enterica subsp. enterica serovar typhimurium, microsomes; method in brief: as §1
Salmonella typhimurium [6] = assay: Genotoxicity in Salmonella typhimurium TA98 assessed as increase in number of revertants at 2.5 mg/ml in presence of aroclor-1254-induced Sprague-Dawley rat liver microsomal S9 fraction by Ames-MPF assay relative to baseline; type: toxicity; conditions: salmonella enterica subsp. enterica serovar typhimurium, microsomes; method in brief: as §1
Salmonella typhimurium [7] = assay: Genotoxicity in Salmonella typhimurium TA98 assessed as increase in number of revertants at 0.156 mg/ml in absence of aroclor-1254-induced Sprague-Dawley rat liver microsomal S9 fraction by Ames-MPF assay relative to baseline; type: toxicity; conditions: salmonella enterica subsp. enterica serovar typhimurium, microsomes; method in brief: as §1
Homo sapiens = species on record: Homo sapiens; assay: Selectivity index, ratio of IC50 for recombinant human MAO-A expressed in baculovirus infected BTI insect cells to IC50 for recombinant human MAO-B expressed in baculovirus infected BTI insect cells
Method in brief: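 Selectivity index calculated as IC50(MAO-A)/IC50(MAO-B), with both IC50 values from the fluorometric tyramine/HRP/Amplex Red inhibition assay.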

Salmonella typhimurium [8] = assay: Genotoxicity in Salmonella typhimurium TA100 assessed as increase in number of revertants at 0.156 mg/ml in absence of aroclor-1254-induced Sprague-Dawley rat liver microsomal S9 fraction by Ames-MPF assay relative to baseline; type: toxicity; conditions: salmonella enterica subsp. enterica serovar typhimurium, microsomes; method in brief: as §1
Salmonella typhimurium [9] = assay: Genotoxicity in Salmonella typhimurium TA98 assessed as increase in number of revertants at 1.25 mg/ml in presence of aroclor-1254-induced Sprague-Dawley rat liver microsomal S9 fraction by Ames-MPF assay relative to baseline; type: toxicity; conditions: salmonella enterica subsp. enterica serovar typhimurium, microsomes; method in brief: as §1
Salmonella typhimurium [10] = assay: Genotoxicity in Salmonella typhimurium TA98 assessed as increase in number of revertants at 0.625 mg/ml in presence of aroclor-1254-induced Sprague-Dawley rat liver microsomal S9 fraction by Ames-MPF assay relative to baseline; type: toxicity; conditions: salmonella enterica subsp. enterica serovar typhimurium, microsomes; method in brief: as §1
Salmonella typhimurium [11] = assay: Genotoxicity in Salmonella typhimurium TA100 assessed as increase in number of revertants at 1.25 mg/ml in absence of aroclor-1254-induced Sprague-Dawley rat liver microsomal S9 fraction by Ames-MPF assay relative to baseline; type: toxicity; conditions: salmonella enterica subsp. enterica serovar typhimurium, microsomes; method in brief: as §1
Salmonella typhimurium [12] = assay: Genotoxicity in Salmonella typhimurium TA100 assessed as increase in number of revertants at 0.3125 mg/ml in presence of aroclor-1254-induced Sprague-Dawley rat liver microsomal S9 fraction by Ames-MPF assay relative to baseline; type: toxicity; conditions: salmonella enterica subsp. enterica serovar typhimurium, microsomes; method in brief: as §1
Salmonella typhimurium [13] = assay: Genotoxicity in Salmonella typhimurium TA100 assessed as increase in number of revertants at 2.5 mg/ml in absence of aroclor-1254-induced Sprague-Dawley rat liver microsomal S9 fraction by Ames-MPF assay relative to baseline; type: toxicity; conditions: salmonella enterica subsp. enterica serovar typhimurium, microsomes; method in brief: as §1
Salmonella typhimurium [14] = assay: Genotoxicity in Salmonella typhimurium TA100 assessed as increase in number of revertants at 2.5 mg/ml in presence of aroclor-1254-induced Sprague-Dawley rat liver microsomal S9 fraction by Ames-MPF assay relative to baseline; type: toxicity; conditions: salmonella enterica subsp. enterica serovar typhimurium, microsomes; method in brief: as §1
Salmonella typhimurium [15] = assay: Genotoxicity in Salmonella typhimurium TA98 assessed as increase in number of revertants at 5 mg/ml in absence of aroclor-1254-induced Sprague-Dawley rat liver microsomal S9 fraction by Ames-MPF assay relative to baseline; type: toxicity; conditions: salmonella enterica subsp. enterica serovar typhimurium, microsomes; method in brief: as §1
Salmonella typhimurium [16] = assay: Genotoxicity in Salmonella typhimurium TA98 assessed as increase in number of revertants at 0.3125 mg/ml in presence of aroclor-1254-induced Sprague-Dawley rat liver microsomal S9 fraction by Ames-MPF assay relative to baseline; type: toxicity; conditions: salmonella enterica subsp. enterica serovar typhimurium, microsomes; method in brief: as §1
Salmonella typhimurium [17] = assay: Genotoxicity in Salmonella typhimurium TA98 assessed as increase in number of revertants at 2.5 mg/ml in absence of aroclor-1254-induced Sprague-Dawley rat liver microsomal S9 fraction by Ames-MPF assay relative to baseline; type: toxicity; conditions: salmonella enterica subsp. enterica serovar typhimurium, microsomes; method in brief: as §1
[18] = target: T1, Amine oxidase [flavin-containing] B (Homo sapiens, UniProt P27338); assay: Inhibition of recombinant human MAO-B expressed in baculovirus infected BTI insect cells using tyramine as substrate pretreated for 30 mins followed by substrate addition incubated for 30 mins measured at 5 mins interval by horse-radish peroxidase/amplex red-based fluorometric method; type: cell-based
T1 sequence (P27338 whole entry): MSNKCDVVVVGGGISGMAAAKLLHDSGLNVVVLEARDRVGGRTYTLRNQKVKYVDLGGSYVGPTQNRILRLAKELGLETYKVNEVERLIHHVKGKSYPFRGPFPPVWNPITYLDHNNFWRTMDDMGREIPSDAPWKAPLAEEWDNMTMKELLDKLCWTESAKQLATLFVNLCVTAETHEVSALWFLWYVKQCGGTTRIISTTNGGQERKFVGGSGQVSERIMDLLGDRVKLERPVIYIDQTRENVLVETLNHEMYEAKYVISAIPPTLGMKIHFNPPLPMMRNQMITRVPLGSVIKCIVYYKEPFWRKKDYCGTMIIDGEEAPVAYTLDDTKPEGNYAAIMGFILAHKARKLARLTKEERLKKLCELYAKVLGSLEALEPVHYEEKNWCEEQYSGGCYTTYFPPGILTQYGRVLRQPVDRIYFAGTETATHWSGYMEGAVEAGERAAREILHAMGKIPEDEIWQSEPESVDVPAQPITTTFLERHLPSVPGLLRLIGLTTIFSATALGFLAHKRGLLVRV

NIH3T3 = assay: Cytotoxicity against mouse NIH/3T3 cells by MTT assay; type: cell-based
Method in brief: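 NIH/3T3 mouse embryonic fibroblasts seeded at 1x10^4 cells per well and grown per supplier recommendations. Compounds tested over 0.0316-1000 µM by MTT reduction to formazan; IC50 determined.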

Compound: C#CCn1c(-c2ccc(C(=O)N/N=C/c3ccc(F)cc3)cc2)nc2ccccc21
- fold change (FC) (Salmonella typhimurium [1]): 1.15
- fold change (FC) (Salmonella typhimurium [2]): 0.79
- fold change (FC) (Salmonella typhimurium [3]): 1.3
- fold change (FC) (Salmonella typhimurium [4]): 0.46
- fold change (FC) (Salmonella typhimurium [5]): 0.23
- fold change (FC) (Salmonella typhimurium [6]): 2.95
- fold change (FC) (Salmonella typhimurium [7]): 0.68
- Ratio IC50 (Homo sapiens): 6.26
- fold change (FC) (Salmonella typhimurium [8]): 0.89
- fold change (FC) (Salmonella typhimurium [9]): 2.13
- fold change (FC) (Salmonella typhimurium [10]): 2.01
- fold change (FC) (Salmonella typhimurium [11]): 0.59
- fold change (FC) (Salmonella typhimurium [12]): 0.49
- fold change (FC) (Salmonella typhimurium [13]): 1.78
- fold change (FC) (Salmonella typhimurium [14]): 1.88
- fold change (FC) (Salmonella typhimurium [15]): 0.34
- fold change (FC) (Salmonella typhimurium [16]): 2.13
- fold change (FC) (Salmonella typhimurium [17]): 0.28
- IC50 [18]: 0.136 µM
- IC50 (NIH3T3): ≥ 1000 µM

Compound: C#CCn1c(-c2ccc(C(=O)N/N=C/c3cccnc3)cc2)nc2ccccc21
- fold change (FC) (Salmonella typhimurium [1]): 0.27
- fold change (FC) (Salmonella typhimurium [2]): 0.99
- fold change (FC) (Salmonella typhimurium [3]): 0.35
- fold change (FC) (Salmonella typhimurium [4]): 0.74
- fold change (FC) (Salmonella typhimurium [5]): 0.51
- fold change (FC) (Salmonella typhimurium [6]): 0.52
- fold change (FC) (Salmonella typhimurium [7]): 1.03
- Ratio IC50 (Homo sapiens): 128
- fold change (FC) (Salmonella typhimurium [8]): 0.74
- fold change (FC) (Salmonella typhimurium [9]): 0.52
- fold change (FC) (Salmonella typhimurium [10]): 0.35
- fold change (FC) (Salmonella typhimurium [11]): 0.64
- fold change (FC) (Salmonella typhimurium [12]): 0.27
- fold change (FC) (Salmonella typhimurium [13]): 0.74
- fold change (FC) (Salmonella typhimurium [14]): 0.27
- fold change (FC) (Salmonella typhimurium [15]): 0.46
- fold change (FC) (Salmonella typhimurium [16]): 0.35
- fold change (FC) (Salmonella typhimurium [17]): 0.4
- IC50 [18]: 0.075 µM
- IC50 (NIH3T3): 316 µM
